Drawing on ChEMBL document CHEMBL1122207, “Antitumor agents. 2. Bisguanylhydrazones of anthracene-9,10-dicarboxaldehydes” (1982), this text covers ILS and Cures for 22 compounds.

Type in all cases: functional
In assay [1] the test system is Mus musculus. Briefly: Percent increase in median life span of BDF1 mice with P-388 leukemia at dose 50 mg/kg administered intraperitoneally. Particulars: BDF1, P388, ip, route intraperitoneal.
For assay [2], the species on record is Mus musculus. Briefly: Anticancer activity measured as the number of survivors of the total treated mice with P-388 leukemia at 30 days. A digest of the protocol:
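BDF1 or CDF1 mice given 10^6 ascitic P-388 leukemia cells ip, then treated ip on days 1, 5 and 9. Cures are survivors over total treated at 30 days.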

The subject of assay [3] is Mus musculus. Briefly: Percent increase in median life span of BDF1 mice with P-388 leukemia at dose 200 mg/kg administered intraperitoneally. Particulars: BDF1, P388, ip, route intraperitoneal.
For assay [4], the species on record is Mus musculus. Briefly: Number of survivors of the total treated mice with B-16 melanoma, at 60 days. Put shortly: (§1)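 BDF1 mice were implanted ip with a homogenate from 0.05 g of B-16 melanoma and dosed ip on days 1-9. Cures are survivors over total at 60 days.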
The test system of assay [5] is Mus musculus. Briefly: Percent increase in median life span of BDF1 mice with B-16 melanoma at dose 12 mg/kg administered intraperitoneally. To be noted: BDF1, B16, ip, route intraperitoneal. A digest of the protocol: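 BDF1 mice were implanted ip with a homogenate from 0.05 g of B-16 melanoma. Ip dosing ran on days 1-9, starting 24 h after implant, in dose-response studies following NCI protocols. The read-out was percent increase in life span (ILS). T/C ≥125% was taken as significant.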

Assay [6] is filed under the species Mus musculus. Briefly: Cures is the number of survivors of the total treated mice (10) with B-16 melanoma, at 60 days. A digest of the protocol:
as §1

Assay [7] has as its system Mus musculus. Briefly: Percent increase in median life span of BDF1 mice with P-388 leukemia at dose 6.25 mg/kg administered intraperitoneally. To be noted: BDF1, P388, ip, route intraperitoneal.
For assay [8], the system named is Mus musculus. Briefly: Percent increase in median life span of BDF1 mice with P-388 leukemia at dose 12.5 mg/kg administered intraperitoneally. To be noted: BDF1, P388, ip, route intraperitoneal.

Molecules are shown by their SMILES.

As to `CC1(C)CCC(C)(C)NC(N/N=C/c2c3ccccc3c(/C=N/NC3=NC(C)(C)CCC(C)(C)N3)c3ccccc23)=N1.Cl.Cl`, the ILS (usually the gain in survival time of treated over control animals, in per cent) at 50 mg/kg in assay [1] turned out to be 0%. This compound gave a Cures in assay [2] of 0.
Regarding `CN1CCN(/N=C/c2c3ccccc3c(/C=N/N3CCN(C)CC3)c3ccccc23)CC1.Cl.Cl`, the Cures in assay [2] is 0. The ILS at 200 mg/kg in assay [3] worked out at 0%.
`Cc1cc2c(cc1C)C(/C=N/NC1=NCCN1)c1ccccc1C2/C=N/NC1=NCCN1` (stereo not given) came in with an ILS at 50 mg/kg in assay [1] of 73%.
Take `Cl.Cl.N=C(NCc1cccs1)N/N=C/c1c2ccccc2c(/C=N/NC(=N)NCc2cccs2)c2ccccc12`: the Cures in assay [4] and in assay [2] was 0 throughout. Further, the ILS at 12 mg/kg in assay [5] was determined as 75%. Also, the increase in life span (ILS) at 50 mg/kg in assay [1] amounted to 90%.
`CN(C)CC(=O)N/N=C/c1c2ccccc2c(/C=N/NC(=O)CN(C)C)c2ccccc12.Cl.Cl` gave a Cures in assay [2] of 0. Also, in assay [3], the ILS at 200 mg/kg is 0%.
In assay [3], `COc1ccc(OC)c2c1C(/C=N/NC1=NCCN1)c1ccccc1C2/C=N/NC1=NCCN1` (stereo not given) registered an ILS at 200 mg/kg of 0%.
Compound `Cl.Cl.S=C(NCCN1CCOCC1)N/N=C/c1c2ccccc2c(/C=N/NC(=S)NCCN2CCOCC2)c2ccccc12` had an ILS at 12 mg/kg in assay [5] of 103%. Further, the Cures came to 1 in assay [6] and 0 in assay [2]. The compound further returned an increase in lifespan (ILS) at 50 mg/kg in assay [1] of 80%.
With `CCN(CC)CC/N=C(\S)N/N=C/c1c2ccccc2c(/C=N/N/C(S)=N/CCN(CC)CC)c2ccccc12.Cl.Cl`, the increase in life span (ILS) at 6.25 mg/kg in assay [7] amounted to 95%. For the same compound, the Cures in assay [2] stood at 0.
The compound `C(=N\Nc1nc2ccccc2s1)/c1c2ccccc2c(/C=N/Nc2nc3ccccc3s2)c2ccccc12` came in with a Cures in assay [2] of 0. Besides, the increase in life span (ILS) at 200 mg/kg in assay [3] is 0%.
The matching figures for `CN1CCN(C)C1=N/N=C/c1c2ccccc2c(/C=N/N=C2N(C)CCN2C)c2ccccc12`: 0 and 0%.
The matching figures for `C(=N\Nc1ccccn1)/c1c2ccccc2c(/C=N/Nc2ccccn2)c2ccccc12`: 0 and 0%.
The matching figures for `NC(=O)N/N=C/c1c2ccccc2c(/C=N/NC(N)=O)c2ccccc12`: 0 and 0%.
With `N=C(N/N=C/c1c2ccccc2c(/C=N/NC(=N)NC2CCCCC2)c2ccccc12)NC1CCCCC1`, the Cures in assay [4] and in assay [2] was 0 throughout. The same compound yielded an ILS at 12 mg/kg in assay [5] of 80%. In assay [1], this compound displayed an ILS at 50 mg/kg of 73%.
In assay [2], `O=C(N/N=C/c1c2ccccc2c(/C=N/NC(=O)c2cccnc2)c2ccccc12)c1cccnc1` returned a Cures of 0. In addition, the ILS at 200 mg/kg in assay [3] stood at 0%.
In assay [8], `C(=N\NC1=NCCCCN1)/c1c2ccccc2c(/C=N/NC2=NCCCCN2)c2ccccc12` had an ILS at 12.5 mg/kg of 90%. In assay [5], this compound came in with an increase in life span (ILS) at 12 mg/kg of 173%. Also, the Cures in assay [6] was 1; in assay [2], 0.
Consider `CSC(=N)N/N=C/c1c2ccccc2c(/C=N/N=C(/N)SC)c2ccccc12`, for which the Cures in assay [2] stood at 0. In assay [3], this compound displayed an ILS at 200 mg/kg of 0%.
The matching figures for `CN(C)CC/N=C/c1c2ccccc2c(/C=N/CCN(C)C)c2ccccc12`: 0 and 0%.
Taken in the same sequence, the figures for `N/N=C(\S)N/N=C/c1c2ccccc2c(/C=N/N/C(S)=N/N)c2ccccc12` were 0 and 0%.
With `CN(C)/N=C/c1c2ccccc2c(/C=N/N(C)C)c2ccccc12`, in assay [2], the Cures is reported as 0. For the same compound, the increase in life span (ILS) at 200 mg/kg in assay [3] was 0%.
The matching figures for `Cc1ccc(S(=O)(=O)N/N=C/c2c3ccccc3c(/C=N/NS(=O)(=O)c3ccc(C)cc3)c3ccccc23)cc1`: 0 and 0%.
In assay [2], `CN/N=C/c1c2ccccc2c(/C=N/NC)c2ccccc12` showed a Cures of 0. In assay [3], this compound gave an ILS at 200 mg/kg of 0%.
For `C(=N\NC1=NCc2ccccc2CN1)/c1c2ccccc2c(/C=N/NC2=NCc3ccccc3CN2)c2ccccc12`, the Cures in assay [2] came to 0. In assay [3], this compound had an increase in life span (ILS) at 200 mg/kg of 30%.
